Data as given in ChEMBL document CHEMBL2331494, “First synthesis and biological evaluation of indeno[2,1-e]pyrazolo[3,4-b]pyrazin-5-one and related derivatives” (2013).
Converted amounts (≈) assume the structure as drawn.

Tests used:
Format in all cases: functional
Serratia marcescens = assay: Antibacterial activity against Serratia marcescens AUMC B-55 assessed as diameter of growth inhibition zone at 20 mg/ml at 28 degC after 48 hrs; conditions: AUMC B-55, 48 h, read-out: DIZ
Procedure, shortened: (§1)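 Inocula: each bacterial strain grown 48 h in nutrient broth (30 ml per flask). For the assay, 1 ml microbial suspension and 15 ml nutrient agar were poured into each 10 cm Petri plate, compound solutions were applied, and the diameter of the inhibition zone was read.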

Escherichia coli = assay: Antibacterial activity against Escherichia coli AUMC B-53 assessed as diameter of growth inhibition zone at 20 mg/ml at 28 degC after 48 hrs; conditions: AUMC B-53, 48 h, read-out: DIZ; procedure, shortened: as §1
Micrococcus luteus = assay: Antibacterial activity against Micrococcus luteus AUMC B-112 assessed as diameter of growth inhibition zone at 20 mg/ml at 28 degC after 48 hrs; conditions: AUMC B-112, 48 h, read-out: DIZ; procedure, shortened: as §1
Trichophyton rubrum [1] = assay: Antifungal activity against Trichophyton rubrum AUMC 1804 assessed as diameter of growth inhibition zone at 20 mg/ml at 28 degC after 7 days; conditions: AUMC 1804, 168 h, read-out: DIZ
Procedure, shortened: (§2)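 Inocula: each fungus grown 7 days in Sabouraud's dextrose broth (30 ml per flask). Plates were 10 cm Petri dishes with 1 ml microbial suspension and 15 ml Sabouraud's dextrose agar each. Compound solutions were applied and the diameter of the growth inhibition zone was recorded.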

Candida albicans = assay: Antifungal activity against Candida albicans AUMC 418 assessed as diameter of growth inhibition zone at 20 mg/ml at 28 degC after 7 days; conditions: AUMC 418, 168 h, read-out: DIZ; procedure, shortened: as §2
[2] = test system: Scopulariopsis brevicaulis; assay: Antifungal activity against Scopulariopsis brevicaulis AUMC 729 assessed as diameter of growth inhibition zone at 20 mg/ml at 28 degC after 7 days; conditions: AUMC 729, 168 h, read-out: DIZ; procedure, shortened: as §2
Staphylococcus aureus = assay: Antibacterial activity against Staphylococcus aureus AUMC B-54 assessed as diameter of growth inhibition zone at 20 mg/ml at 28 degC after 48 hrs; conditions: AUMC B-54, 48 h, read-out: DIZ; procedure, shortened: as §1
Geotrichum candidum = assay: Antifungal activity against Geotrichum candidum AUMC 226 assessed as diameter of growth inhibition zone at 20 mg/ml at 28 degC after 7 days; conditions: AUMC 226, 168 h, read-out: DIZ; procedure, shortened: as §2
Bacillus cereus = assay: Antibacterial activity against Bacillus cereus AUMC B-52 assessed as diameter of growth inhibition zone at 20 mg/ml at 28 degC after 48 hrs; conditions: AUMC B-52, 48 h, read-out: DIZ; procedure, shortened: as §1
Aspergillus flavus [3] = assay: Antifungal activity against Aspergillus flavus AUMC 1276 assessed as diameter of growth inhibition zone at 20 mg/ml at 28 degC after 7 days; conditions: AUMC 1276, 168 h, read-out: DIZ; procedure, shortened: as §2
Fusarium oxysporum = assay: Antifungal activity against Fusarium oxysporum AUMC 5119 assessed as diameter of growth inhibition zone at 20 mg/ml at 28 degC after 7 days; conditions: AUMC 5119, 168 h, read-out: DIZ; procedure, shortened: as §2
Pseudomonas aeruginosa = assay: Antibacterial activity against Pseudomonas aeruginosa AUMC B-73 g assessed as diameter of growth inhibition zone at 20 mg/ml at 28 degC after 48 hrs; conditions: read-out: DIZ; procedure, shortened: as §1
Trichophyton rubrum [4] = assay: Antifungal activity against Trichophyton rubrum AUMC 1804 assessed as growth inhibition at 28 degC after 7 days; conditions: for MIC: Trichophyton rubrum, AUMC 1804, 168 h
Aspergillus flavus [5] = assay: Antifungal activity against Aspergillus flavus AUMC 3214 assessed as growth inhibition at 28 degC after 7 days; conditions: for MIC: Aspergillus flavus, AUMC 3214, 168 h

MIC (Trichophyton rubrum [4]) | MIC (Aspergillus flavus [5]) | Structure (SMILES) | zone of inhibition at 20000 µg/mL (Serratia marcescens) | zone of inhibition at 20000 µg/mL (Escherichia coli) | zone of inhibition at 20000 µg/mL (Micrococcus luteus) | zone of inhibition at 20000 µg/mL (Trichophyton rubrum [1]) | zone of inhibition at 20000 µg/mL (Candida albicans) | zone of inhibition at 20000 µg/mL [2] | zone of inhibition at 20000 µg/mL (Staphylococcus aureus) | zone of inhibition at 20000 µg/mL (Geotrichum candidum) | zone of inhibition at 20000 µg/mL (Bacillus cereus) | zone of inhibition at 20000 µg/mL (Aspergillus flavus [3]) | zone of inhibition at 20000 µg/mL (Fusarium oxysporum) | zone of inhibition at 20000 µg/mL (Pseudomonas aeruginosa) | diameter of the inhibition zone (DIZ) (Trichophyton rubrum [4]) | diameter of the inhibition zone (DIZ) (Aspergillus flavus [5])
300 µg/mL (≈ 603 µM) | 2500 µg/mL (≈ 5020 µM) | CCOC(=O)C1S/C(=N\N=C2/c3ccccc3-c3nc4c(nc32)c(C)nn4-c2ccccc2)NC1=O (stereo unspecified) | 0 mm | 8 mm | 0 mm | 30 mm | 0 mm | 0 mm | 8 mm | 10 mm | 0 mm | 13 mm | 0 mm | 8 mm | 16 mm | 10 mm
300 µg/mL (≈ 778 µM) | 2500 µg/mL (≈ 6490 µM) | Cc1nn(-c2ccccc2)c2nc3c(nc12)/C(=N\NC(N)=S)c1ccccc1-3 | 0 mm | 0 mm | 0 mm | 30 mm | 0 mm | 0 mm | 8 mm | 17 mm | 0 mm | 16 mm | 0 mm | 0 mm | 14 mm | 14 mm
80 µg/mL (≈ 232 µM) | 150 µg/mL (≈ 435 µM) | Clc1ccccc1C(c1ccccc1)(c1ccccc1)n1ccnc1 [CLOTRIMAZOLE] | – | – | – | 36 mm | 24 mm | 28 mm | – | 26 mm | – | 44 mm | 20 mm | – | 35 mm | 15 mm
600 µg/mL (≈ 1430 µM) | 20000 µg/mL (≈ 47500 µM) | Cc1nn(-c2ccccc2)c2nc3c(nc12)/C(=C/c1ccccc1Cl)c1ccccc1-3 | 0 mm | 8 mm | 0 mm | 26 mm | 0 mm | 0 mm | 10 mm | 0 mm | 0 mm | 9 mm | 0 mm | 8 mm | 10 mm | 9 mm
300 µg/mL (≈ 618 µM) | 2500 µg/mL (≈ 5150 µM) | Cc1nn(-c2ccccc2)c2nc3c(nc12)/C(=N/N=c1/[nH]c(-c2ccccc2)cs1)c1ccccc1-3 | 0 mm | 8 mm | 0 mm | 30 mm | 0 mm | 0 mm | 10 mm | 10 mm | 0 mm | 16 mm | 0 mm | 0 mm | 14 mm | 12 mm
600 µg/mL (≈ 1410 µM) | 5000 µg/mL (≈ 11800 µM) | Cc1nn(-c2ccccc2)c2nc3c(nc12)/C(=N/N=C1/NC(=O)CS1)c1ccccc1-3 | 0 mm | 8 mm | 0 mm | 26 mm | 0 mm | 0 mm | 10 mm | 10 mm | 0 mm | 12 mm | 0 mm | 8 mm | 12 mm | 10 mm

Continued, molecule first:

Structure (SMILES) | MIC (Trichophyton rubrum [4]) | MIC (Aspergillus flavus [5]) | zone of inhibition at 20000 µg/mL (Serratia marcescens) | zone of inhibition at 20000 µg/mL (Escherichia coli) | zone of inhibition at 20000 µg/mL (Micrococcus luteus) | zone of inhibition at 20000 µg/mL (Trichophyton rubrum [1]) | zone of inhibition at 20000 µg/mL (Candida albicans) | zone of inhibition at 20000 µg/mL [2] | zone of inhibition at 20000 µg/mL (Staphylococcus aureus) | zone of inhibition at 20000 µg/mL (Geotrichum candidum) | zone of inhibition at 20000 µg/mL (Bacillus cereus) | zone of inhibition at 20000 µg/mL (Aspergillus flavus [3]) | zone of inhibition at 20000 µg/mL (Fusarium oxysporum) | zone of inhibition at 20000 µg/mL (Pseudomonas aeruginosa) | diameter of the inhibition zone (DIZ) (Trichophyton rubrum [4]) | diameter of the inhibition zone (DIZ) (Aspergillus flavus [5])
CCOC(=O)/C(C#N)=C1\c2ccccc2-c2nc3c(nc21)c(C)nn3-c1ccccc1 | – | – | 0 mm | 8 mm | 0 mm | 0 mm | 10 mm | 0 mm | 8 mm | 0 mm | 0 mm | 0 mm | 0 mm | 8 mm | – | –
Cc1nn(-c2ccccc2)c2nc3c(nc12)/C(=N\O)c1ccccc1-3 | – | – | 0 mm | 0 mm | 0 mm | 0 mm | 0 mm | 0 mm | 8 mm | 0 mm | 0 mm | 0 mm | 0 mm | 8 mm | – | –
Cc1nn(-c2ccccc2)c2nc3c(nc12)Cc1ccccc1-3 | – | – | 0 mm | 0 mm | 0 mm | 0 mm | 0 mm | 0 mm | 8 mm | 0 mm | 0 mm | 0 mm | 0 mm | 0 mm | – | –
Cc1nn(-c2ccccc2)c2nc3c(nc12)/C(=N/N)c1ccccc1-3 | – | – | 0 mm | 8 mm | 0 mm | 0 mm | 0 mm | 0 mm | 8 mm | 0 mm | 0 mm | 0 mm | 0 mm | 0 mm | – | –
Cc1nn(-c2ccccc2)c2nc3c(nc12)C(=O)c1ccccc1-3 | – | – | 0 mm | 10 mm | 0 mm | 0 mm | 0 mm | 0 mm | 8 mm | 0 mm | 0 mm | 0 mm | 0 mm | 0 mm | – | –
O=C(N[C@H](CO)[C@H](O)c1ccc([N+](=O)[O-])cc1)C(Cl)Cl [CHLORAMPHENICOL] | – | – | 20 mm | 18 mm | 20 mm | – | – | – | 18 mm | – | 22 mm | – | – | 18 mm | – | –
